# ChEMBL document CHEMBL1177727, “Diarylaniline derivatives as a distinct class of HIV-1 non-nucleoside reverse transcriptase inhibitors” (J Med Chem, 2010)
# Calls of active or inactive are those of the source. The rule behind the calls is not given here.
# Assays:
# [1] = system: Human immunodeficiency virus 1; assay: Resistant fold, ratio of EC50 for HIV1 with reverse transcriptase A17 (K103N, Y181C) mutant to EC50 for wild type HIV1 3B; format: functional
# [2] = system: Human immunodeficiency virus 1; assay: Antiviral activity against HIV1 with reverse transcriptase 8605MR mutant infected in human MT2 cells assessed as inhibition of p24 antigen production after 4 days by ELISA; format: functional, organism-based; settings: Human immunodeficiency virus 1, MT2, 96 h
# Method in brief: (§1)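 Drug-resistant HIV-1 strains (Panacos) at MOI 0.001 TCID₅₀/cell, mixed with compound dilutions in RPMI 1640/10% FBS and cells at 6×10⁵ cells/mL, 37 °C. Compound-containing fresh medium added on day 2; supernatant p24 ELISA on day 4. Averages of three independent assays.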
# [3] = system: Human immunodeficiency virus 1; assay: Antiviral activity against HIV1 with reverse transcriptase 6005MR mutant infected in human MT2 cells assessed as inhibition of p24 antigen production after 4 days by ELISA; format: functional, organism-based; settings: Human immunodeficiency virus 1, MT2, 96 h; method in brief: as §1
# [4] = system: Human immunodeficiency virus 1; assay: Antiviral activity against HIV1 3B infected in human H9 cells assessed as inhibition of viral replication after 6 days by p24 antigen based assay; format: functional, organism-based
# Method in brief: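 H9 cells (3 × 10⁵ cells/mL) infected with HIV-1 IIIB, 125 TCID₅₀ per well, with drug diluted from 10 mg/mL DMSO master stocks; screening at 100, 20, 4, 0.8 µg/mL, with further dilutions for actives. Media replaced on days 1 and 4; supernatant p24 antigen capture on day 6. Run alongside AZT control; averages of three independent assays.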
# [5] = Selectivity index, ratio of CC50 for human H9 cells to EC50 for HIV1 3B; format: toxicity, cell-based
# Method in brief: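 SI = CC50/EC50 in H9 cells. Toxicity by XTT on mock-infected H9 cultures set up identically to the HIV-1 IIIB infection wells (same drug concentrations, media changes days 1 and 4, 6-day culture).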
# [6] = system: Human immunodeficiency virus 1; assay: Antiviral activity against wild type HIV1 3B infected in human MT2 cells assessed as inhibition of p24 antigen production after 4 days by ELISA; format: functional, organism-based; settings: Human immunodeficiency virus 1, 3B, MT2, 96 h
# Method in brief: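 1 × 10⁴ MT-2 cells infected with HIV-1 IIIB (100 TCID₅₀) in RPMI 1640/10% FBS with graded compound overnight, then compound-free medium. Day-4 supernatants lysed in Triton X-100 and p24 measured by sandwich ELISA (HIVIG capture, anti-p24 mAb, TMB, A450) against a recombinant p24 standard curve. Triplicates; EC50 from percent inhibition via median-effect analysis.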
# H9 = assay: Cytotoxicity against human H9 cells after 6 days by XTT assay; format: cell-based; settings: h9, 144 h
# Method in brief: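 Mock-infected H9 human T cells (3 × 10⁵ cells/mL in RPMI 1640 with 10% fetal calf serum and L-glutamine, 37 °C, 5% CO₂) exposed to samples diluted from 10 mg/mL DMSO master stocks (screening at 100, 20, 4, 0.8 µg/mL). Media replaced on days 1 and 4, assay ended day 6. Viability by XTT, 50% cytotoxic concentration taken. Mean of three independent assays.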
# [7] = system: Human immunodeficiency virus 1; assay: Antiviral activity against HIV1 with reverse transcriptase Y181C mutant infected in human MT2 cells assessed as inhibition of p24 antigen production after 4 days by ELISA; format: functional, organism-based; settings: Human immunodeficiency virus 1, MT2, 96 h; method in brief: as §1
# [8] = system: Human immunodeficiency virus 1; assay: Antiviral activity against HIV1 with reverse transcriptase A17 (K103N, Y181C) mutant infected in human MT2 cells assessed as inhibition of p24 antigen production after 4 days by ELISA; format: functional, organism-based; settings: Human immunodeficiency virus 1, MT2, 96 h; method in brief: as §1
# [9] = target: Human immunodeficiency virus type 1 reverse transcriptase (Human immunodeficiency virus 1) (UniProt Q72547); assay: Inhibition of HIV1 DH012 reverse transcriptase
# Method in brief: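 Reverse transcriptase activity of primary isolate HIV-1 DH012 measured with a colorimetric HIV-1 RT kit following the manufacturer's protocol, in the presence of various compound concentrations. The kit reads RNA-dependent DNA polymerase activity.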
# [10] = Human immunodeficiency virus 1, 3B, H9, 144 h, read-out: EC50
Compound,"EC50 [4, 10] [µM]",Ratio CC50/EC50 [5],CC50 (H9) [µM],also measured
Cc1cc(Br)cc(C)c1Oc1cc(Nc2ccc(C#N)cc2)c(N)cc1[N+](=O)[O-],0.016,2842,,Ratio EC50 [1]: 20.3; EC50 [2]: 0.02 µM; EC50 [3]: 0.007 µM; EC50 [6]: 0.008 µM; CC50 (H9; 144 h): 45.5 µM; EC50 [7]: 1.3 µM; EC50 [8]: 0.254 µM
COc1ccc(Nc2cc(Oc3c(C)cc(C)cc3C)c([N+](=O)[O-])cc2[N+](=O)[O-])cc1,2.99,> 20,> 59.1,
Cc1cc(C=O)cc(C)c1Oc1ccc([N+](=O)[O-])c(Nc2ccc(C#N)cc2)c1,2.19,6,14.2,
Cc1cc(Br)cc(C)c1Oc1cc(Nc2ccc(Cl)cc2)c([N+](=O)[O-])cc1[N+](=O)[O-],,,,EC50 ([4]; h9): Not Active
Cc1cc(Br)cc(C)c1Oc1cc(Nc2ccc(C#N)cc2)c([N+](=O)[O-])cc1[N+](=O)[O-],0.172,> 301,> 51.8,
Cc1cn([C@H]2C[C@H](N=[N+]=[N-])[C@@H](CO)O2)c(=O)[nH]c1=O [ZIDOVUDINE],0.052,36019,1870,
Cc1cc(C#N)cc(C)c1Oc1nc(Nc2ccc(C#N)cc2)nc(N)c1Br [ETRAVIRINE],,,,Ratio EC50 [1]: 9.9; EC50 [6]: 0.058 µM; EC50 [8]: 0.575 µM
Cc1cccc(C)c1Oc1cc(Nc2ccc(C#N)cc2)c([N+](=O)[O-])cc1[N+](=O)[O-],0.545,> 113,> 61.9,
Cc1cc(C#N)cc(C)c1Oc1cc(Nc2ccc(C#N)cc2)c(N)cc1N,0.03,1698,51,Ratio EC50 [1]: 73.3; Activity [9]: Active; EC50 [2]: 0.138 µM; EC50 [3]: 0.033 µM; EC50 [6]: 0.065 µM; EC50 [7]: 1.73 µM; EC50 [8]: 1.24 µM
Cc1cc(C#N)cc(C)c1Oc1cc(Nc2ccc(C#N)cc2)c(N)cc1[N+](=O)[O-],0.003,20887,62.7,Ratio EC50 [1]: 18.9; Activity [9]: Active; EC50 [2]: 0.005 µM; EC50 [3]: 0.005 µM; EC50 [6]: 0.005 µM; EC50 [7]: 0.504 µM; EC50 [8]: 0.231 µM
Cc1cc(C)c(Oc2ccc([N+](=O)[O-])c(Nc3ccc(C#N)cc3)c2)c(C)c1,0.067,> 1000,> 67,
Cc1cc(Br)cc(C)c1Oc1cc(Nc2ccc([N+](=O)[O-])cc2)c([N+](=O)[O-])cc1[N+](=O)[O-],> 49.7,> 1,> 49.7,
Cc1cc(Br)cc(C)c1Oc1cc(Nc2ccc(C#N)cc2)c(N)cc1N,0.161,238,38.4,
Cc1cc(C)c(Oc2ccc(N)c(Nc3ccc(C#N)cc3)c2)c(C)c1,0.073,699,51,
Cc1cc(C)c(Oc2cc(Nc3ccc(C#N)cc3)c(N)cc2[N+](=O)[O-])c(C)c1,0.062,520,32.2,
Cc1cc(Br)cc(C)c1Oc1ccc(N)c(Nc2ccc(C#N)cc2)c1,0.047,949,44.6,
Cc1cccc(C)c1Oc1cc(Nc2ccc(C#N)cc2)c(N)cc1N,3.23,16,53.2,
Cc1ccnc2c1NC(=O)c1cccnc1N2C1CC1 [NEVIRAPINE],,,,EC50 [2]: > 3.7 µM; EC50 [3]: > 3.7 µM; EC50 [6]: 0.053 µM; EC50 [7]: > 3.7 µM; EC50 [8]: > 3.7 µM
Cc1cc(Br)cc(C)c1Oc1cc(Nc2ccc(C#N)cc2)c(N)cc1[N+](=O)[O-].Cl,,3035,,"EC50 ([4]; h9, read-out: EC50): 0.012 µM"
Cc1cc(C#N)cc(C)c1Oc1ccc(N)c(Nc2ccc(C#N)cc2)c1,0.07,711,49.8,
Cc1cc(Br)cc(C)c1Oc1ccc([N+](=O)[O-])c(Nc2ccc(C#N)cc2)c1,0.317,> 180,> 57.1,
Cc1cc(C=O)cc(C)c1Oc1cc(Nc2ccc(C#N)cc2)c([N+](=O)[O-])cc1[N+](=O)[O-],1.53,38,57.9,
Cc1ccc(Nc2cc(Oc3c(C)cc(Br)cc3C)c([N+](=O)[O-])cc2[N+](=O)[O-])cc1,4.31,12,53,
Cc1cc(C)c(Oc2cc(Nc3ccc(C#N)cc3)c([N+](=O)[O-])cc2[N+](=O)[O-])c(C)c1,0.28,> 214,> 59.8,
COc1ccc(Nc2cc(Oc3c(C)cccc3C)c([N+](=O)[O-])cc2[N+](=O)[O-])cc1,3.84,> 16,> 61.1,
Cc1cc(C#N)cc(C)c1Oc1cc(Nc2ccc(C#N)cc2)c([N+](=O)[O-])cc1[N+](=O)[O-],4.19,> 14,> 58.3,
Cc1cc(C)c(Oc2cc(Nc3ccc(C#N)cc3)c(N)cc2N)c(C)c1,0.07,714,50,
Cc1cccc(C)c1Oc1ccc([N+](=O)[O-])c(Nc2ccc(C#N)cc2)c1,3.15,22,69.6,
Cc1cc(C#N)cc(C)c1Oc1ccc([N+](=O)[O-])c(Nc2ccc(C#N)cc2)c1,0.208,> 313,> 65.1,
COc1ccc(Nc2cc(Oc3c(C)cc(Br)cc3C)c([N+](=O)[O-])cc2[N+](=O)[O-])cc1,3.63,14,51.2,
